Source: PubChem (several laboratories)
Most compounds without a hit are left out; they make up all but 3.3% or so of the library.
Arr AP2 block: human beta-arrestin and AP2 interaction inhibition. FITC-arrestin peptide / GST-AP2 beads, flow cytometry; AP2 beta2 appendage carries R879A mutation. inhibition, % at 10 µM. 340,000 tested, 0.31% active. AID 504490;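 active means inhibition above a set limit, near 3 SD of compounds lacking own fluorescence, cut at about 54% in these data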;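 further: plate controls were DMSO wells for no effect and 5 µM unlabelled arrestin peptide for full effect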
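System: GST-AP2 R879A bound to glutathione beads, E. coli-expressed. Also added: 50 nM FITC-arrestin peptide. Schedule: compound with beads 12 min RT, then probe 1 h RT. Signal: bead flow cytometry, FITC channel. Read-out basis: percent response.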
ATG4B inhibitor: inhibitors of human ATG4B cysteine protease; Q9Y4P1; ATG4B cleavage of LC3-PLA2, NBD-HPC fluorescence, 1 h; inhibition, % at 8.33 µM; 340,000 tested, 0.51% active; in the data active means inhibition above about 40%
Target sequence (Q9Y4P1 whole entry, looked up): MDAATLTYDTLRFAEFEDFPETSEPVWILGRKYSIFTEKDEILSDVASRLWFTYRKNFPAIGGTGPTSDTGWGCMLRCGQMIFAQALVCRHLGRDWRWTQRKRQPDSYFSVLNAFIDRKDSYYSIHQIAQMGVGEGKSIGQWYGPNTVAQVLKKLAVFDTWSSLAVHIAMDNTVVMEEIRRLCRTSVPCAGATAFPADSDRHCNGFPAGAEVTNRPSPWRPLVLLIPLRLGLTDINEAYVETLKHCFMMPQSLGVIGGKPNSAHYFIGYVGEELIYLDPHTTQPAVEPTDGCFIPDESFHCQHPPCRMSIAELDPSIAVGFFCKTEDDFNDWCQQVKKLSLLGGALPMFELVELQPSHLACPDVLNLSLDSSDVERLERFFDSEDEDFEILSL
ABCB6 inh MLPCN: inhibitors of human ABC transporter ABCB6; Q9NP58; K562-ABCB6 porphyrin accumulation, flow cytometry, 1 h; stronger effect = lower value; fluorescence ratio to DMSO, % at 10 µM; 360,000 tested, 0.19% active; AID 602162;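 active means fluorescence ratio to DMSO below 75%, the collection mean minus 3 SD; inconclusive means too few cells collected in the well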;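 further: signal is porphyrin accumulated inside mitochondria; 100% equals median channel fluorescence of DMSO control wells; lower ratio means ABCB6 inhibition with less porphyrin fluorescence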
CendR NRP1 mod: modulators of CendR peptide binding to human neuropilin-1; O14786; FAM-RPARPAR peptide binding to NRP-1, fluorescence polarization; inhibition, % at 25 µM; 360,000 tested, 0.85% active; AID 602438;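 active means inhibition or corrected inhibition above about 18%, plus a signal ratio from 0.5 to 1.5, limit read from the data, passing the limit was not always enough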
Myeloid diff MLP: promotes myeloid progenitor differentiation | calls only at 10 µM | ER-HoxA9 myeloid progenitors, lysozyme-GFP differentiation, flow cytometry | 360,000 tested, 1% active | AID 624256;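 active means normalized GFP-positive differentiation at or above the plate's own cutoff, the solvent-only control mean plus 3 SD; inconclusive means no clear call, values can overlap the other calls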;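 further: cells exposed to compound for four days before flow analysis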
Granule exo inh: blocks lytic granule exocytosis; TALL-104 LAMP-1 surface exposure, flow cytometry; cells stimulated with thapsigargin and PMA; inhibition, % at 10 µM; 360,000 tested, 0.66% active; AID 651702;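 active means inhibition above about 55%, limit read from the data; inconclusive means no clear call, values can overlap the other calls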
Arr AP2 CP1: human beta-arrestin and AP2 interaction inhibition, cherry pick. 1,300 tested, 2% active. shares compounds with Arr AP2 block. GST-AP2 beads, FITC arrestin peptide binding, flow cytometry; GST-fused beta2-adaptin appendage, R879A mutant. AID 504908. inhibition, % at 10 µM;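 active means inhibition above a set limit, roughly 3 SD of non-fluorescent compound noise, cut at about 38% in these data; inactive means inhibition at or below that limit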;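 further: loss of bead fluorescence from 50 nM FITC arrestin peptide bound to appendage; 0% = negative control wells and 100% = excess unlabelled arrestin peptide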
GST GSH counter: counter-screen for beta-arrestin AP2 inhibitors: GST-GSH bead binding | shares compounds with Arr AP2 block | GST-fluorescein binding to GSH beads, fluorescence | inhibition, % at 10 µM | 1,300 tested, 2% active;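 active means inhibition above 50%, about 3 SD of the inhibition seen with non-fluorescent compounds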;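 further: fluorescein maleimide labelled GST captured on 4 micron glutathione beads; higher means more loss of bead fluorescence from quenching or blocked binding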
Active calls of the source: *; i = inactive; ? = inconclusive; . = no result shown.

SMILES	Arr AP2 block	ATG4B inhibitor	ABCB6 inh MLPCN	CendR NRP1 mod	Myeloid diff MLP	Granule exo inh	Arr AP2 CP1	GST GSH counter
O=C(O)COc1ccccc1/C=C1\C(=O)Nc2ccc(Br)cc21	3	3	99	-5	i	0	.	.
CC(Sc1nnc(COc2ccc(Cl)cc2)n1Cc1ccco1)C(=O)N1CCNC1=O (centres undefined)	19	-8	85	0	i	-3	.	.
O=C(NCCN1CCCC1=O)C1CCC(=O)N(CCc2cccc(F)c2)C1 (centres undefined)	59*	-2	98	4	i	-1	-11	-2
Cc1nn(C)cc1S(=O)(=O)Nc1ccccc1Br	-16	9	102	10	i	-14	.	.
CCOC(=O)c1c(NC(=O)c2nn(CC)cc2Br)sc2c1CCCCC2	3	-4	105	-8	i	3	.	.
CCc1ccccc1NC(=O)Nc1cnccn1	45	-4	101	9	i	-1	-12	-6
Cc1ccc(NC(=O)N2CCCCCC2)cc1C	63*	0	92	8	i	4	-14	-4
O=C(NN1C(=O)c2ccccc2NC1c1ccoc1)c1ccc([N+](=O)[O-])cc1 (centres undefined)	57*	3	100	2	i	1	0	-8
COC(=O)[C@@H](NC(=O)N1CCN(c2cccc(C(F)(F)F)c2)CC1)C(C)C	8	-13	95	12	i	-3	.	.
CC(C)c1ccc(NC(=O)c2ccccc2NC(=O)C2CCCCC2C(=O)O)cc1 (centres undefined)	54*	-1	93	5	i	-8	-6	-6
Cc1ccc(Oc2c(C=O)c3ccccc3n2C)cc1	3	-4	100	12	i	0	.	.
c1ccc(CNc2ncnc3nc[nH]c23)cc1	-5	6	102	3	i	-2	.	.
O=c1c2ccccc2sn1-c1cc(S(=O)(=O)N2CCOCC2)ccc1N1CCCC1	20	1	96	-7	i	8	.	.
Cc1nn(-c2ccccc2)c2sc(C(=O)n3cccn3)cc12	-2	-1	90	-10	i	-4	.	.
Cc1ccccc1OCC(=O)Nc1cccc2nsnc12	101*	-6	103	7	i	1	9	-10
COc1ccc(CN2CCN(C(=O)c3ccc(S(=O)(=O)NCc4ccco4)cc3)CC2)cc1F	-6	-6	98	30*	i	5	0	-10
CC(CN1CCC(O)CC1)c1ccccc1 (centres undefined)	54	3	97	5	.	3	.	.
CC(C1CC2CCC1C2)n1c(-c2ccco2)n[nH]c1=S (centres undefined)	-1	-6	98	-5	i	15	.	.
CN(C)S(=O)(=O)c1cccc(NC(=O)CCCSc2ccccc2)c1	14	-5	92	-4	i	42	.	.
CC(=O)CSc1nnc(-c2ccc(S(=O)(=O)N3CCOCC3)cc2)n1C	2	-6	98	0	i	-2	.	.
OCCCn1c(CCNc2nc(-c3ccc(Cl)cc3)cs2)nc2cc(C(F)(F)F)ccc21	0	-5	99	-12	i	2	.	.
CC(Sc1nnc(NCc2ccccc2)s1)C(=O)Nc1ccc2c(c1)C(=O)c1ccccc1C2=O (centres undefined)	21	22	107	14	i	-1	.	.
O=C(c1ccc(Cn2cc([N+](=O)[O-])cn2)o1)N1N=C(C(F)F)CC1(O)C(F)F (centres undefined)	-2	-3	99	3	i	2	.	.
O=C(Nc1cc(C(F)(F)F)ccc1N1CCOCC1)C1=COCCO1	55*	1	98	1	i	-1	1	-6
COc1ccc(C(=O)NNC(=O)CCCCC(=O)NNC(=O)c2ccc(OC)cc2)cc1	62*	-3	105	6	i	1	1	-2
SMILES	Arr AP2 block	ATG4B inhibitor	ABCB6 inh MLPCN	CendR NRP1 mod	Myeloid diff MLP	Granule exo inh	Arr AP2 CP1	GST GSH counter
Cn1cc(Cc2ccc(C(=O)NC34CC5CC(CC(C5)C3)C4)cn2)c2ccccc21	.	.	95	3	i	-2	.	.
O=C1c2sccc2-c2cccc3cccc1c23	.	.	96	16	i	27	.	.
O=c1[nH]n(Cc2ccccc2)c2ccccc12	59*	2	102	3	i	1	1	-1
CC1(c2nnc(-c3ccc(F)cc3)o2)CC(c2ccccc2)=NO1 (centres undefined)	27	-7	97	2	i	5	.	.
O=C1C=CC(=O)c2c(O)c(N3CCN(CCOCCO)CC3)c(Br)c(O)c21	69*	18	404	65*	?	62*	52*	20
Cc1ccc(C(=O)NCC(=O)OCC(=O)c2c(N)n(C)c(=O)n(C)c2=O)s1	75*	-3	105	2	i	0	-12	3
Cc1ccc(SCC(=O)NNC(=O)CCS(=O)(=O)c2ccc(C)cc2)cc1	54*	-1	97	9	i	0	2	-2
CC(C)CCSc1nc2[nH]ncc2c(=O)[nH]1	59*	-6	95	-1	i	1	5	6
O=S(=O)(c1ccc(Br)cc1)c1nc(-c2ccco2)oc1NCC1CCCO1 (centres undefined)	7	-6	101	4	i	0	.	.
CCCC(=O)Nc1c2c(nn1-c1cccc(Cl)c1)CS(=O)(=O)C2	2	1	104	-2	i	-7	.	.
O=C(O)COc1c(-c2ccccc2)oc2ccccc2c1=O	4	10	106	1	i	-1	.	.
O=C(/C=C/c1cn(CC(O)CN2CCCCC2)c2ccccc12)c1ccccc1 (centres undefined)	-1	-1	97	-27	i	9	.	.
CC1CN(S(=O)(=O)c2ccc(CN3C(=O)c4cccnc4C3=O)cc2)c2ccccc2O1 (centres undefined)	59*	7	97	2	i	0	-3	-5
CC(=O)N/N=C\c1ccccc1OC/C=C/c1ccccc1	58*	2	100	-1	i	-2	-12	-5
COc1ccc(/C=N/NC(=O)c2ccc3ccccc3c2)cc1OS(=O)(=O)c1ccc(NC(C)=O)cc1	44	-52	101	-13	.	0	.	.
COc1ccc(Cc2[nH]n3c(=O)cc(C)nc3c2-c2ccccc2)cc1	0	-2	104	6	i	-6	.	.
CCN(CC(=O)Nc1c(F)cccc1F)C(=O)CCNS(=O)(=O)c1ccc(C)c(C)c1	58*	2	99	2	i	1	-4	0
C[C@H](CO)N1C[C@H](C)[C@@H](CN(C)S(=O)(=O)c2ccccc2)Oc2ccc(NC(=O)Nc3ccccc3)cc2C1=O	54*	-11	91	11	i	-1	10	-8
